Reference: ChEMBL document CHEMBL4308922, “Design and Evaluation of Heterobivalent PAR1-PAR2 Ligands as Antagonists of Calcium Mobilization” (ACS Med Chem Lett, 2019)
Active and inactive are the calls of the source. No cut-off for these calls is given here.

Tests used:
[1] = target: T1, Proteinase-activated receptor 1 (Homo sapiens) (UniProt P25116); assay: (§1) Antagonist activity at PAR1 in human MDA-MB-231 cells assessed as inhibition of TFLLRN-NH2-induced intracellular calcium mobilization preincubated for 15 mins followed by TFLLRN-NH2 addition by Fluo-4-AM dye based fluorescence assay; format: functional, cell-based
T1 sequence (whole entry): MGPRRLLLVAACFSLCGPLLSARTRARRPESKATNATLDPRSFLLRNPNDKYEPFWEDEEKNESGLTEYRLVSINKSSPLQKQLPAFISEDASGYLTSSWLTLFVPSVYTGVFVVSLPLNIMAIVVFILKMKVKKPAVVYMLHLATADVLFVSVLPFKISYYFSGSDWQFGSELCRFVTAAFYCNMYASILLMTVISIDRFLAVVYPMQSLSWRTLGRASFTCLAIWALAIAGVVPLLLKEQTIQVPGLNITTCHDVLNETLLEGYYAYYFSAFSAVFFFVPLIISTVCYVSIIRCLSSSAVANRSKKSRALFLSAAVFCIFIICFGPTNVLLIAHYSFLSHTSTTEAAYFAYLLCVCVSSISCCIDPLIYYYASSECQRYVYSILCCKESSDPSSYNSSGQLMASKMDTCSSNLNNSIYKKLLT
Method in brief: (§2)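 Adherent cells grown in 96-well plates to confluence (~48 h), loaded with Fluo-4/AM; antagonist added, then PAR1 agonist TFLLRN-NH2 at 5 μM. Concentration–response curves from N = 3 on a single plate, fitted by four-variable nonlinear regression to give IC50; errors as SEM.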

Homo sapiens = species: Homo sapiens; assay: (§3) Antagonist activity at PAR1/PAR2 in human EAhy926 cells assessed as inhibition of SFLLRN-NH2-induced intracellular calcium mobilization preincubated for 15 mins followed by SFLLRN-NH2 addition by Fluo-4-AM dye based fluorescence assay; format: cell-based
Method in brief: (§4)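 Cells cultured to confluence over ~48 h in 96-well plates, Fluo-4/AM loaded; antagonist added, then PAR1/2 agonist SFLLRN-NH2 at 3.16 μM. Curves from triplicate wells on a single plate fitted by four-variable nonlinear regression for IC50; SEM reported.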

MDA-MB-231 = assay: (§5) Antagonist activity at PAR1/PAR2 in human MDA-MB-231 cells assessed as inhibition of SFLLRN-NH2-induced intracellular calcium mobilization preincubated for 15 mins followed by SFLLRN-NH2 addition by Fluo-4-AM dye based fluorescence assay; format: cell-based; method in brief: as §4
[2] = target: T1, Proteinase-activated receptor 1 (Homo sapiens); assay: (§6) Antagonist activity at PAR1 in human EAhy926 cells assessed as inhibition of TFLLRN-NH2-induced intracellular calcium mobilization preincubated for 15 mins followed by TFLLRN-NH2 addition by Fluo-4-AM dye based fluorescence assay; format: functional, cell-based; method in brief: as §2
[3] = target: Proteinase-activated receptor 2 (Homo sapiens) (UniProt P55085); assay: (§7) Antagonist activity at PAR2 in human MDA-MB-231 cells assessed as inhibition of SLIGKV-NH2-induced intracellular calcium mobilization preincubated for 15 mins followed by SLIGKV-NH2 addition by Fluo-4-AM dye based fluorescence assay; format: functional, cell-based
Method in brief: (§8)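 Confluent adherent cells (~48 h growth in 96-well plates) loaded with Fluo-4/AM calcium dye; antagonist added before PAR2 agonist SLIGKV-NH2 at 5 μM. IC50 from four-variable nonlinear regression of concentration–response data, N = 3 on one plate, SEM error bars.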

[4] = target: Proteinase-activated receptor 2 (Homo sapiens) (UniProt P55085); assay: (§9) Antagonist activity at PAR2 in human EAhy926 cells assessed as inhibition of SLIGKV-NH2-induced intracellular calcium mobilization preincubated for 15 mins followed by SLIGKV-NH2 addition by Fluo-4-AM dye based fluorescence assay; format: functional, cell-based; method in brief: as §8
[5] = target: T2, Proteinase-activated receptor 1 (Homo sapiens, UniProt P25116); assay: (§10) Antagonist activity at PAR1 in human EAhy926 cells assessed as inhibition of thrombin-induced intracellular calcium mobilization preincubated for 15 mins followed by thrombin addition by Fluo-4-AM dye based fluorescence assay; format: functional, cell-based
T2 sequence (P25116 whole entry): T1 sequence (whole entry)
Method in brief: (§11)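 Fluo-4/AM-loaded confluent EA.hy926 monolayers; antagonist added before 1 nM thrombin as activating protease; calcium mobilization curves fitted for IC50.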

[6] = target: T2, Proteinase-activated receptor 1; assay: as §1; format: functional, cell-based; method in brief: as §2
[7] = target: Proteinase-activated receptor 2 (Homo sapiens) (UniProt P55085); assay: (§12) Antagonist activity at PAR2 in human EAhy926 cells assessed as inhibition of trypsin-induced intracellular calcium mobilization preincubated for 15 mins followed by trypsin addition by Fluo-4-AM dye based fluorescence assay; format: functional, cell-based
Method in brief: (§13)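 Fluo-4/AM-loaded confluent cells; antagonist added before 5 nM trypsin as PAR2-activating protease; calcium mobilization concentration–response fitted for IC50.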

[8] = as §3; format: cell-based; details: EA.hy 926; method in brief: as §4
[9] = as §5; format: cell-based; method in brief: as §4
[10] = target: T2, Proteinase-activated receptor 1; assay: as §6; format: functional, cell-based; method in brief: as §2
[11] = Half life in mouse plasma at 10 uM by LC-MS/MS analysis; format: ADME, cell-free
[12] = target: T3, Proteinase-activated receptor 2 (Homo sapiens, UniProt P55085); assay: as §7; format: functional, cell-based; method in brief: as §8
T3 sequence (P55085 whole entry): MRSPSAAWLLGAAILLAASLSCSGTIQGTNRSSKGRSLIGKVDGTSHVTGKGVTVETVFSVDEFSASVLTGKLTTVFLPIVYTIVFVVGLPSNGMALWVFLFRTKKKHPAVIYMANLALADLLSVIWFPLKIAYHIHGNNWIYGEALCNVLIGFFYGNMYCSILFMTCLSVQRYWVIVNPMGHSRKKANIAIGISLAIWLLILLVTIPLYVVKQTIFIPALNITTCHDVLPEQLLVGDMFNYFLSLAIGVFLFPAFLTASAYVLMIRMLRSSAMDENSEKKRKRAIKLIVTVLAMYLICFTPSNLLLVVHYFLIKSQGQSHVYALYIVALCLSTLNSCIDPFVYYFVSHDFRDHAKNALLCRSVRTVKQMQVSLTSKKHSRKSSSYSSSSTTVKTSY

[13] = target: T3, Proteinase-activated receptor 2; assay: as §9; format: functional, cell-based; method in brief: as §8
[14] = target: T3, Proteinase-activated receptor 2; assay: as §12; format: functional, cell-based; method in brief: as §13
[15] = target: T1, Proteinase-activated receptor 1 (Homo sapiens); assay: as §10; format: functional, cell-based; method in brief: as §11

Row | SMILES | inhibition [4] | IC50 [8] | IC50 [10] | IC50 [13] | inhibition (Homo sapiens) | other results
1 | CC(C)c1cc(-c2ccc(F)cc2)nn2cc(C(=O)N3CCN(C(=O)CCC(=O)NCCCCC(=O)NCCOCCOCCOCCOCCOCCOCCOCCOCCOCCOCCOCCOCCOCCOCCOCCOCCOCCOCCOCCOCCOCCOCCOCCn4cc(CCC(=O)NCC[C@H](NC(=O)[C@H](Cc5ccc(F)c(F)c5)NC(=O)Nc5ccc6c(CN7CCCC7)nn(Cc7c(Cl)cccc7Cl)c6c5)C(=O)NCc5ccccc5)nn4)CC3(C)C)nc12 | inactive |  |  |  | inactive | inhibition [1]: inactive; inhibition (MDA-MB-231): inactive; inhibition [2]: inactive; inhibition [3]: inactive
2 | CC(C)c1cc(-c2ccc(F)cc2)nn2cc(C(=O)N3CCN(C(=O)CCC(=O)NCCCCCC(=O)NCCOCCOCCOCCOCCOCCOCCOCCOCCOCCOCCOCCOCCOCCOCCOCCOCCOCCOCCOCCOCCOCCOCCOCCN=[N+]=[N-])CC3(C)C)nc12 | inactive |  |  |  |  | inhibition [3]: inactive
3 | CC(C)c1cc(-c2ccc(F)cc2)nn2cc(C(=O)N3CCN(C(=O)CCC(=O)O)CC3(C)C)nc12 |  |  |  | 100 nM |  | IC50 [14]: 2 nM; IC50 [12]: 480 nM
4 | COCc1cn(CCOCCOCCOCCOCCOCCOCCOCCOCCOCCOCCNC(=O)CCC(=O)N2CCN(C(=O)c3cn4nc(-c5ccc(F)cc5)cc(C(C)C)c4n3)C(C)(C)C2)nn1 |  |  |  | 7000 nM | inactive | inhibition [7]: inactive; IC50 [12]: 860 nM
5 | CC1(C)CN(C(=O)[C@H]2CC[C@H](C(=O)O)CC2)CCN1C(=O)c1cn2nc(-c3ccc(F)cc3)cc(-c3ccc(F)cc3)c2n1 | Active |  |  |  |  | inhibition [3]: Active
6 | NCC[C@H](NC(=O)[C@H](Cc1ccc(F)c(F)c1)NC(=O)Nc1ccc2c(CN3CCCC3)nn(Cc3c(Cl)cccc3Cl)c2c1)C(=O)NCc1ccccc1 [RWJ-58259] |  |  |  |  |  | IC50 [6]: 5 nM
7 | NCCOCCOCCOCCOCCOCCOCCOCCOCCn1cc(CCC(=O)NCC[C@H](NC(=O)[C@H](Cc2ccc(F)c(F)c2)NC(=O)Nc2ccc3c(CN4CCCC4)nn(Cc4c(Cl)cccc4Cl)c3c2)C(=O)NCc2ccccc2)nn1 |  | 74 nM | 97 nM |  |  | inhibition [15]: Active; IC50 [6]: 10 nM

Second part, led by results:

Row | inhibition [4] | IC50 [8] | IC50 [10] | IC50 [13] | SMILES | inhibition (Homo sapiens) | other results
8 |  | 150 nM | 180 nM | 3300 nM | CC(C)c1cc(-c2ccc(F)cc2)nn2cc(C(=O)N3CCN(C(=O)CCC(=O)NCCOCCOCCOCCOCCOCCOCCOCCOCCOCCOCCOCCOCCOCCOCCOCCOCCOCCOCCOCCOCCOCCOCCOCCn4cc(CCC(=O)NCC[C@H](NC(=O)[C@H](Cc5ccc(F)c(F)c5)NC(=O)Nc5ccc6c(CN7CCCC7)nn(Cc7c(Cl)cccc7Cl)c6c5)C(=O)NCc5ccccc5)nn4)CC3(C)C)nc12 |  | IC50 [5]: 360 nM; IC50 [6]: 140 nM; inhibition [7]: inactive; IC50 [9]: 3300 nM; half-life at 10 µM [11]: 5.6 h; IC50 [12]: 3500 nM
9 | Active |  |  |  | CC1(C)CN(C(=O)[C@H]2CC[C@H](C(=O)NCCOCCOCCOCCOCCOCCOCCn3cc(CCC(=O)NCC[C@H](NC(=O)[C@H](Cc4ccc(F)c(F)c4)NC(=O)Nc4ccc5c(CN6CCCC6)nn(Cc6c(Cl)cccc6Cl)c5c4)C(=O)NCc4ccccc4)nn3)CC2)CCN1C(=O)c1cn2nc(-c3ccc(F)cc3)cc(-c3ccc(F)cc3)c2n1 | Active | inhibition [2]: Active
10 |  | > 50000 nM | 40 nM | > 50000 nM | CC(C)c1cc(-c2ccc(F)cc2)nn2cc(C(=O)N3CCN(C(=O)CCC(=O)NCCOCCOCCOCCOCCOCCOCCOCCOCCOCCOCCn4cc(CCC(=O)NCC[C@H](NC(=O)[C@H](Cc5ccc(F)c(F)c5)NC(=O)Nc5ccc6c(CN7CCCC7)nn(Cc7c(Cl)cccc7Cl)c6c5)C(=O)NCc5ccccc5)nn4)CC3(C)C)nc12 |  | 
11 |  | 3000 nM | 130 nM | > 50000 nM | CC(C)c1cc(-c2ccc(F)cc2)nn2cc(C(=O)N3CCN(C(=O)CCC(=O)NCCOCCOCCOCCOCCOCCOCCOCCOCCn4cc(CCC(=O)NCC[C@H](NC(=O)[C@H](Cc5ccc(F)c(F)c5)NC(=O)Nc5ccc6c(CN7CCCC7)nn(Cc7c(Cl)cccc7Cl)c6c5)C(=O)NCc5ccccc5)nn4)CC3(C)C)nc12 |  | 
12 |  | 3000 nM | 30 nM | > 50000 nM | CC(C)c1cc(-c2ccc(F)cc2)nn2cc(C(=O)N3CCN(C(=O)CCC(=O)NCCOCCOCCOCCOCCOCCOCCn4cc(CCC(=O)NCC[C@H](NC(=O)[C@H](Cc5ccc(F)c(F)c5)NC(=O)Nc5ccc6c(CN7CCCC7)nn(Cc7c(Cl)cccc7Cl)c6c5)C(=O)NCc5ccccc5)nn4)CC3(C)C)nc12 |  | 
13 | Active |  |  |  | CC1(C)CN(C(=O)[C@H]2CC[C@H](C(=O)NCCOCCOCCOCCOCCOCCOCCOCCOCCn3cc(CCC(=O)NCC[C@H](NC(=O)[C@H](Cc4ccc(F)c(F)c4)NC(=O)Nc4ccc5c(CN6CCCC6)nn(Cc6c(Cl)cccc6Cl)c5c4)C(=O)NCc4ccccc4)nn3)CC2)CCN1C(=O)c1cn2nc(-c3ccc(F)cc3)cc(-c3ccc(F)cc3)c2n1 | Active | inhibition [2]: Active
14 | Active |  |  |  | CC1(C)CN(C(=O)[C@H]2CC[C@H](C(=O)NCCOCCOCCOCCOCCOCCOCCOCCOCCOCCOCCn3cc(CCC(=O)NCC[C@H](NC(=O)[C@H](Cc4ccc(F)c(F)c4)NC(=O)Nc4ccc5c(CN6CCCC6)nn(Cc6c(Cl)cccc6Cl)c5c4)C(=O)NCc4ccccc4)nn3)CC2)CCN1C(=O)c1cn2nc(-c3ccc(F)cc3)cc(-c3ccc(F)cc3)c2n1 | Active | inhibition [2]: Active
